Test [1] is described as follows: inhibitors of TNFa-induced NFkB p65 translocation, primary screen, imaging, HUVEC, MLSMR starter and 10KST1 sets (AID 438;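 active = inhibition above 20% together with a positive visual image hit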;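 also: compound added about 3h40 before a 20 min TNFalpha stimulation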;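 as to inhibition: signal is the nuclear over cytoplasmic p65 intensity ratio per well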). As to conditions: HUVEC TNFa-induced p65 nuclear translocation; cell count: measured here: nuclei count (cytotoxicity indicator), at 2.08 µM; inhibition: at 2 µM, stronger effect = higher value, 0% TNFa-plus-vehicle, 100% no-TNFa wells.
A short description of test [2]: inhibitors of mutant huntingtin aggregation, primary screen, imaging, exon1htt(103Q)mCFP cells, high-content imaging (AID 483;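 active = visual image review flags a hit and inhibition of aggregation exceeds 20%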;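 also: compound exposure lasted 3 days before fixation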;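 as to nuclei count: percent of the per-plate median nuclei count of sample wells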). As to conditions: exon1htt(103Q)mCFP cell line, aggregate imaging, at 2 µM; inhibition of aggregation: stronger effect = higher value; nuclei count: measured here: cell count, toxicity.
Test [3] in a line: inhibitors of E-selectin induction by TNFa, primary screen, imaging, HUVEC, immunofluorescence, MLSMR starter and 10KST1 sets (AID 487).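 As to inhibition: signal is fraction of cell area covered by stained E-selectin grains.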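 As to nuclei count: 100% = median nuclei count of all wells on the same plate.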 As to conditions: HUVEC TNFalpha-induced E-selectin immunofluorescence imaging, at 2 µM; inhibition: stronger effect = higher value; nuclei count: measured here: cell number, toxicity.
Test [4] addresses Voltage-gated potassium channel subunit beta-2 (Rattus norvegicus) (UniProt P62483). The test can be described thus: KvBeta enzyme negative modulators, primary screen, biochemical, NADPH fluorescence (AID 622;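 active = fluorescence slope higher than the sample average by over 3 SD, cut at about -0.22 in these data, passing the limit was not always enough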;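 also: slope of raw intensity against log time taken from 70 to 1610 s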). As to conditions: recombinant KvBeta, 4-cyanobenzaldehyde reduction, at 10 µM, stronger effect = higher value.
The target is the same in test [5]. The test can be described thus: KvBeta positive modulators, primary screen, biochemical, NADPH fluorescence (AID 623;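 active = NADPH fluorescence slope more negative than the mean of all samples by about 3 SD, 99.7% confidence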;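 also: fluorescence intensity change per second fitted from 20 to 320 s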). As to conditions: Recombinant KvBeta, NADPH fluorescence decrease slope, 10 min; at 10 µM; stronger effect = lower value.
Test [6] addresses Muscarinic acetylcholine receptor M4 (Homo sapiens) (UniProt P08173). As to the kind of experiment: compounds altering M4/GIRK thallium flux, either direction, primary screen, M4 allosteric agonist project, cell-based, HEK293 M4/GIRK, BTC-AM (AID 625;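 active = fluorescence slope after compound addition differing from the mean of all tested samples at 99.7% confidence, mostly higher but some lower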;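 also: thallium influx through GIRK channels coupled to M4 in HEK293 cells with BTC-AM dye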). As to conditions: at 10 µM, actives lie on both sides. The procedure, abridged: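 Material: M4/GIRK1/GIRK2 stable HEK293 cell line. Medium: pH 7.3 thallium assay buffer. Dosing: single compound concentration, 10 µM final. Schedule: 1 h dye loading, 2 min kinetic read. Measured by: kinetic fluorescence with BTC-AM dye. Read-out: post-addition slope, 15–24 s, of baseline-normalized fluorescence. Benchmarks: carbachol and DMSO controls.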

Test [7] can be described thus: inhibitors of Sendai virus-induced IRF3 signaling, primary screen, TLR/RLR signaling modifier project, cell-based, Sendai virus stimulus, luciferase, 10K MLSCN set (AID 602276;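 active = inhibition at or above 50% at 10 µM; inactive = inhibition below 50%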;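 also: firefly luciferase from ISG56 promoter only with Renilla not read in this screen; 0% = Sendai virus plus DMSO and 100% = medium plus DMSO without virus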). As to conditions: HEK293 RL24 IRF3 luciferase reporter, at 10 µM, stronger effect = higher value.
Test [8] is described as follows: inhibitors of poly I:C-induced TLR3 signaling, primary screen, cell-based, poly I:C stimulus, luciferase, 10K MLSCN set (AID 602277;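 active = inhibition of the reporter signal at or above 50%; inactive = inhibition below 50%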). The conditions noted are these: HEK293-TLR3 RL24 IRF3 luciferase reporter, at 10 µM, stronger effect = higher value.

The results in this text go back to PubChem BioAssay.

Activity calls are given as the source filed them.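 The calls were made as follows, unless noted: active = visually confirmed hit in the image check and inhibition above 20%; inconclusive = visually confirmed hit but inhibition not above 20%; inactive = no visual hit in the image check.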

Chain of Voltage-gated potassium channel subunit beta-2 (Rattus norvegicus) (P62483 whole entry, looked up): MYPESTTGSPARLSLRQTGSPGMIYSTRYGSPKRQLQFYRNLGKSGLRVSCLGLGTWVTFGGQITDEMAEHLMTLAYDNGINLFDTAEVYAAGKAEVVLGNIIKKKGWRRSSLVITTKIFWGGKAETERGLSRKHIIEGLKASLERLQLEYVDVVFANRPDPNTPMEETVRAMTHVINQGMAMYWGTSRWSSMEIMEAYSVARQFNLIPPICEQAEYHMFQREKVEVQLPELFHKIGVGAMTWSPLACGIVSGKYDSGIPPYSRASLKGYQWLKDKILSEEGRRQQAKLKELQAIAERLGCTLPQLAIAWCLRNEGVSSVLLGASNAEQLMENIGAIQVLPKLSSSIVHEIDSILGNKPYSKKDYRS
Chain of Muscarinic acetylcholine receptor M4 (Homo sapiens) (P08173 whole entry, looked up): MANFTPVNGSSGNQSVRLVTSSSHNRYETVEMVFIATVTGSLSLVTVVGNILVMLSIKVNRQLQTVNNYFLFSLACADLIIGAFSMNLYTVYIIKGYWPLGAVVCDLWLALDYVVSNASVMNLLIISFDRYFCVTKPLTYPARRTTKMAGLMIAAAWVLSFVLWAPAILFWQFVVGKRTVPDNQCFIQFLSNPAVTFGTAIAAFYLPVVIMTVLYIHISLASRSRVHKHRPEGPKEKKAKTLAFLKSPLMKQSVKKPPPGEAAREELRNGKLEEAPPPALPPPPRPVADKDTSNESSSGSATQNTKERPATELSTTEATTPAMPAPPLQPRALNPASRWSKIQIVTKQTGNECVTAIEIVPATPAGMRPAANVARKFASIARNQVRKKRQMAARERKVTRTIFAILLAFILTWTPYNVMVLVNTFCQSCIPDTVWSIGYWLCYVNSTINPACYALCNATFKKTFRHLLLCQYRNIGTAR

For `COc1ccc(OC)c(N(CC(=O)N2CCN(c3cc(Cl)ccc3C)CC2)S(C)(=O)=O)c1`, in test [1], the cell count stood at 497. In addition, the inhibition in test [1] is -7.3% (inactive); in test [3], -13.6% (inactive); in test [7], 17% (inactive); in test [8] it was 24.6% (inactive). Besides, the inhibition of aggregation in test [2] is 23.1% (inactive). The nuclei count amounted to 61.4% in test [2] and 105% in test [3]. Further, the fluorescence slope in test [4] is -0.572 (inactive); in test [6] it was 0.00582 (inactive). In addition, in test [5], the NADPH fluorescence slope was -5.2e-05 (inactive).

On to `O=C(COc1ccc(S(=O)(=O)N2CCCC2)cc1Cl)NC1CC1`, for which the cell count in test [1] was 349. For the same compound, the inhibition is 5.7% (inactive) in test [1], 21.6% (inactive) in test [3], 15.4% (inactive) in test [7] and 16.4% (inactive) in test [8]. Besides, the inhibition of aggregation in test [2] was -1.8% (inactive). Besides, the figures for the nuclei count in test [2] and in test [3] were 58.7% and 98.3%, respectively. The figures for the fluorescence slope in test [4] and in test [6] were -0.232 (inactive) and 0.007 (inactive), respectively. Also, in test [5], the NADPH fluorescence slope is -1.9e-05 (inactive).

For the compound `COc1ccc(CNc2nc(SCC(=O)NCc3ccco3)nc3ccccc23)cc1`, the cell count in test [1] was determined as 705. In addition, the inhibition in test [1] is 0.9% (inactive); in test [3], -50.5% (inactive); in test [7], -0.825% (inactive); in test [8], 2.94% (inactive). The inhibition of aggregation in test [2] was -24.8% (inactive). In addition, the nuclei count in test [2] was 104%; in test [3] it was 99.3%. Also, the fluorescence slope in test [4] was -0.484 (inactive); in test [6], 0.00602 (inactive). Moreover, the NADPH fluorescence slope in test [5] was 9.7e-05 (inactive).

Regarding `CC1Oc2ccccc2N(CC(=O)N(Cc2ccccc2)Cc2ccccn2)C1=O` (centres undefined), the cell count in test [1] was found to be 640. The inhibition in test [1] was -12.1% (inactive); in test [3] it was 81.9% (active); in test [7], -6.61% (inactive); in test [8], -7.77% (inactive). In test [2], the inhibition of aggregation was -1.2% (inactive). Besides, the nuclei count in test [2] stood at 106%; in test [3], 112%. The fluorescence slope in test [4] was -0.297 (inactive); in test [6], 0.00604 (inactive). In addition, the NADPH fluorescence slope in test [5] was -8.9e-06 (inactive).

With `CCOC(=O)Cc1nnc(NC(=O)CSc2nnc3c4ccccc4n(C(C)C)c3n2)s1`, the cell count in test [1] was determined as 359. Besides, the inhibition is -7.7% (inactive) in test [1], -158% (inactive) in test [3], 18% (inactive) in test [7] and 25.8% (inactive) in test [8]. Besides, the inhibition of aggregation in test [2] was -10.9% (inactive). The figures for the nuclei count in test [2] and in test [3] were 94.3% and 90.2%, respectively. Moreover, the fluorescence slope in test [4] was -0.554 (inactive); in test [6], 0.00407 (inactive). Also, the NADPH fluorescence slope in test [5] was -3.3e-05 (inactive).

Take `CC(=O)Nc1ccc(NC(=O)c2ccccc2F)cc1`: the cell count in test [1] came to 345. Besides, the inhibition is -4.6% (inactive) in test [1], -14.4% (inactive) in test [3], -10.5% (inactive) in test [7] and -55% (inactive) in test [8]. For the same compound, the inhibition of aggregation in test [2] was 1.3% (inactive). Moreover, the values for the nuclei count in test [2] and in test [3] were 102% and 116%, respectively. Further, the fluorescence slope in test [4] is -0.556 (inactive); in test [6] it was 0.00528 (inactive). The NADPH fluorescence slope in test [5] is -1.7e-05 (inactive).

On to `COc1cc2[nH]c(=O)n(CCCCCC(=O)NCCCN3CCCC3=O)c(=O)c2cc1OC`, for which the cell count in test [1] is 703. Further, the inhibition was -23.7% (inactive) in test [1], -42.1% (inactive) in test [3], 13.3% (inactive) in test [7] and 22.1% (inactive) in test [8]. The inhibition of aggregation in test [2] is 3.9% (inactive). Moreover, the nuclei count in test [2] came to 102%; in test [3] it was 124%. Besides, the fluorescence slope was -0.457 (inactive) in test [4] and 0.0052 (inactive) in test [6]. Also, the NADPH fluorescence slope in test [5] is -7.1e-05 (inactive).

Consider `C/C(=N\O)c1ccc2c3c([nH]c2c1)CCCC3`, for which, in test [1], the cell count turned out to be 364. Besides, the inhibition in test [1] was -1.9% (inactive); in test [3] it was -78.7% (inactive); in test [7] it was -28% (inactive); in test [8], -111% (inactive). Also, the inhibition of aggregation in test [2] is 6.7% (inactive). Moreover, the nuclei count in test [2] was 87.1%; in test [3] it was 96.4%. For the same compound, the fluorescence slope was -0.532 (inactive) in test [4] and 0.006 (inactive) in test [6]. In addition, the NADPH fluorescence slope in test [5] was -3.8e-05 (inactive).

As for `O=c1c2ccccc2nc(-c2cccc(Cl)c2)n1O`, the cell count in test [1] was determined as 333. In addition, the inhibition was 11.6% (inactive) in test [1], -4.3% (inactive) in test [3], 17.4% (inactive) in test [7] and 6.85% (inactive) in test [8]. Also, the inhibition of aggregation in test [2] was 0.5% (inactive). Also, the nuclei count stood at 102% in test [2] and 112% in test [3]. For the same compound, the fluorescence slope in test [4] is -0.453 (inactive); in test [6], 0.0197 (active). For the same compound, the NADPH fluorescence slope in test [5] was -3.1e-05 (inactive).

Regarding `COC(=O)CN1C(=O)C2(C(C#N)=C(N)Oc3c2c(C)nn3-c2ccccc2)c2ccccc21` (centres undefined), the cell count in test [1] came to 668. Moreover, the inhibition in test [1] is -24.1% (inactive); in test [3], 18.6% (inactive); in test [7] it was 16.1% (inactive); in test [8] it was 19.7% (inactive). The inhibition of aggregation in test [2] was 5% (inactive). The nuclei count in test [2] and in test [3] was 97.4% in each case. The figures for the fluorescence slope in test [4] and in test [6] were -0.475 (inactive) and 0.0047 (inactive), respectively. Besides, the NADPH fluorescence slope in test [5] is -6.6e-05 (inactive).

On to `COc1ccc(-c2noc(COc3ccc4ccccc4c3Br)n2)cc1OC`, for which the cell count in test [1] came out at 565. In addition, the inhibition was 14.8% (inactive) in test [1], 8.2% (inactive) in test [3], -38.1% (inactive) in test [7] and -45.2% (inactive) in test [8]. Moreover, the inhibition of aggregation in test [2] was -29.8% (inactive). The nuclei count in test [2] was 109%; in test [3] it was 104%. In addition, the values for the fluorescence slope in test [4] and in test [6] were -0.564 (inactive) and 0.00985 (inactive), respectively. Besides, the NADPH fluorescence slope in test [5] is -3e-05 (inactive).

For the compound `Cn1c(=O)c2c(nc(SCC(=O)NCc3ccc4c(c3)OCO4)n2Cc2ccccc2)n(C)c1=O`, the cell count in test [1] was determined as 641. The inhibition was -14.8% (inactive) in test [1], -33% (inactive) in test [3], 12.6% (inactive) in test [7] and 11.8% (inactive) in test [8]. Further, the inhibition of aggregation in test [2] is 10.5% (inactive). Besides, the nuclei count in test [2] is 104%; in test [3] it was 115%. In addition, the fluorescence slope in test [4] is -0.473 (inactive); in test [6] it was 0.0042 (inactive). The NADPH fluorescence slope in test [5] is -3.8e-05 (inactive).

On to `CCOc1ccc(C(=O)Cc2ccc3oc(C(=O)O)cc3c2)c(O)c1`, for which the cell count in test [1] came to 580. The inhibition in test [1] was 10.2% (inactive); in test [3], -3.3% (inactive); in test [7], 16.4% (inactive); in test [8], 22.3% (inactive). Further, in test [2], the inhibition of aggregation was 4.1% (inactive). Besides, the nuclei count in test [2] amounted to 63.8%; in test [3], 97.5%. Besides, the fluorescence slope was -0.522 (inactive) in test [4] and 0.00668 (inactive) in test [6]. Moreover, the NADPH fluorescence slope in test [5] is -4.9e-05 (inactive).

On to `CCCCc1c(O)nc(SCC(=O)c2ccccc2)[nH]c1=O`, for which the cell count in test [1] is 375. Also, the inhibition in test [1] was 1.7% (inactive); in test [3], 21.3% (inactive); in test [7], 14.2% (inactive); in test [8] it was 11.2% (inactive). Besides, in test [2], the inhibition of aggregation is 10.7% (inactive). In addition, the nuclei count in test [2] was 90.4%; in test [3], 95.1%. The values for the fluorescence slope in test [4] and in test [6] were -0.561 (inactive) and 0.00359 (inactive), respectively. Besides, the NADPH fluorescence slope in test [5] is -8.5e-05 (inactive).
